Laboratory results published in ChEMBL document CHEMBL2321736 (ACS Med Chem Lett, 2013).
Converted amounts (≈) assume the structure as drawn.

Assays:
[1] = Thermodynamic solubility of the compound at pH 7.4; type: physicochemical; conditions: buffer, read-out: Therm_solubility
Summary of the method: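 Thermodynamic solubility measured at pH 7.4.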

[2] = Volume of distribution in Sprague-Dawley rat at 0.5 mg/kg, iv; type: ADME, organism-based; set-up: dose 0.5 mg/kg, route intravenous; conditions: in vivo
Summary of the method: (§1)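 Male Sprague−Dawley rats given 0.5 mg/kg iv in 60% NMP solution, n = 3. Brain/plasma value is the unbound brain to unbound plasma AUC ratio after this iv dose.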

[3] = Plasma clearance in Sprague-Dawley rat at 0.5 mg/kg, iv; type: ADME, organism-based; set-up: dose 0.5 mg/kg, route intravenous; summary of the method: as §1
[4] = Ratio of unbound drug level in brain to plasma in Sprague-Dawley rat at 0.5 mg/kg, iv; type: ADME, organism-based; set-up: dose 0.5 mg/kg, route intravenous; conditions: read-out: K(p,uu,brain); summary of the method: as §1
[5] = Oral bioavailability in beagle dog at 1 mg/kg; type: ADME, organism-based, Canis lupus familiaris; conditions: in vivo
Summary of the method: (§2)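 Male Beagle dogs, n = 3. iv dose 0.5 mg/kg in 30% NMP solution; oral dose 1 mg/kg as aqueous suspension of 1% RC591 + 0.2% tween80.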

[6] = Plasma clearance in beagle dog at 0.5 mg/kg, iv and 1 mg/kg, po; type: ADME, organism-based, Canis lupus familiaris; summary of the method: as §2

Row | SMILES | solubility thermodynamic [1] [mg/mL] | Vd [2] [L/kg] | clearance [3] [L/h/kg] | Kp uu [4] | bioavailability [5] [%] | clearance [6] [L/h/kg]
1 | CNc1nc(Nc2cc(F)c(C(=O)N3CCOCC3)cc2OC)ncc1C(F)(F)F | < 0.0009 | – | – | – | – | –
2 | CNc1nc(Nc2cnn(CC(C)(C)O)c2C)ncc1C(F)(F)F | – | 0.88 | 2.1 | 0.26 | – | –
3 | CNc1nc(Nc2cnn(CC(C)(C)O)c2Cl)ncc1C(F)(F)F | 0.02 (≈ 54.8 µM) | 2.5 | 1.26 | 0.37 | 31 | 1.32
